# Reference: PubChem BioAssay AID651922 (Vanderbilt Specialized Chemistry Center, 2012)
# The source made the active and inactive calls. The rule behind the calls is not given here.
# Biological target: Muscarinic acetylcholine receptor M3 (Homo sapiens) (UniProt P20309)
# Assay: human M3 receptor potentiation, selectivity assay for M5 PAM project, CHO cells (AID 651922)
# Settings: CHO-K1 hM3, Fluo-4 calcium flux, ACh EC20 potentiation; series mostly up to 30 µM
# Outline: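 Assay system: CHO-K1 cells stably expressing human M3 muscarinic receptor, Fluo-4 loaded; Doses: 0.3% DMSO final; Timing: compound pre-incubation 1.5 min, acetylcholine stimulation 50 s, read at 25 °C; Detection: Fluo-4 fluorescence calcium mobilization measurement.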
# Chain of Muscarinic acetylcholine receptor M3 (Homo sapiens) (P20309 whole entry, looked up): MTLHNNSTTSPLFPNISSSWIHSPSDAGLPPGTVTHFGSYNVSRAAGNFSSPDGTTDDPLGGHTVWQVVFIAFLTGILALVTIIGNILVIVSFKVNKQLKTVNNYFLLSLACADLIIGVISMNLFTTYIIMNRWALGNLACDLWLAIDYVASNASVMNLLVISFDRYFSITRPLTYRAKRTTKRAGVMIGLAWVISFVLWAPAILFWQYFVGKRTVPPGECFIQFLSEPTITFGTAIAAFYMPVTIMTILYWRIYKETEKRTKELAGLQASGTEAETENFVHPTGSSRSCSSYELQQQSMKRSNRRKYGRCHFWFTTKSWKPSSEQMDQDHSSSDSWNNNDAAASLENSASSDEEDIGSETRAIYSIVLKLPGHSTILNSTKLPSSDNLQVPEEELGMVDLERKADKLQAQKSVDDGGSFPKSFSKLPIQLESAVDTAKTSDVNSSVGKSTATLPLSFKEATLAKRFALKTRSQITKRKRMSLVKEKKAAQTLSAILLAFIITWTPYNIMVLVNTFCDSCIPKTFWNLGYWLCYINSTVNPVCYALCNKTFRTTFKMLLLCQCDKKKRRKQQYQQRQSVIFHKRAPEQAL
compound,measurement,value
O=C1C(=O)N(CCOc2ccccc2)c2ccc(OC(F)(F)F)cc21,outcome,inactive
